The test system of one data set is Felid alphaherpesvirus 1. The data set can be described thus: Antiviral activity against Feline herpes virus infected in cat CRFK cells assessed as protection against virus-induced cytopathogenicity after 2 days by MTS assay. It counts as functional, organism-based. As to conditions: Felid alphaherpesvirus 1, CRFK, 48 h; call rule not given here.
A short description of data set [1]: Cytotoxicity against cat CRFK cells by MTS assay. It counts as cell-based, Felis catus. As to conditions: CRFK cells, read-out: CC50. The gist of the method: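 In uninfected CRFK cells, the 50% cytotoxic concentration was derived from cell viability measured by the colorimetric formazan-based MTS assay.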
Background: Formazan colour is commonly taken as a measure of viable cells.

For data set [2], the system named is Feline infectious peritonitis virus. The data set can be described thus: Antiviral activity against Feline coronavirus FIPV infected in cat CRFK cells assessed as protection against virus-induced cytopathogenicity after 2 days by MTS assay. Format: functional, cell-based. As to conditions: Alphacoronavirus 1, CRFK, 48 h.
The nature of data set [3]: Cytotoxicity against human HeLa cells assessed as minimum concentration required to cause microscopically detectable alteration after 2 days. It counts as cell-based. To be noted: read-out: Activity.
For data set [4], the system named is Mammalian orthoreovirus 1. The data set can be described thus: Antiviral activity against Reovirus-1 infected in african green monkey Vero cells assessed as protection against virus-induced cytopathogenicity after 2 days. It counts as functional, organism-based. As to conditions: Mammalian orthoreovirus 1, Vero, 48 h.
The test system of the next data set is Sindbis virus. Put plainly: Antiviral activity against Sindbis virus infected in african green monkey Vero cells assessed as protection against virus-induced cytopathogenicity after 2 days. Format: functional, organism-based. To be noted: 48 h. For orientation: Damage to the host cells serves as the signal in cytopathic effect assays.
Data set [5] is described as follows: Cytotoxicity against african green monkey Vero cells assessed as minimum concentration required to cause microscopically detectable alteration after 2 days. Format: cell-based. As to conditions: chlorocebus sabaeus, read-out: Activity.
The subject of the next data set is Punta Toro virus. Put plainly: Antiviral activity against Punta Toro virus infected in african green monkey Vero cells assessed as protection against virus-induced cytopathogenicity after 2 days. Format: functional, organism-based. As to conditions: 48 h.
The test system of data set [6] is Coxsackievirus B4. The data set can be described thus: Antiviral activity against Coxsackie virus B4 infected in african green monkey Vero cells assessed as protection against virus-induced cytopathogenicity after 2 days. Format: functional, organism-based. To be noted: Enterovirus B, 48 h.
The subject of data set [7] is Coxsackievirus B4. The data set can be described thus: Antiviral activity against Coxsackie virus B4 infected in human HeLa cells assessed as protection against virus-induced cytopathogenicity after 2 days. As to conditions: Enterovirus B, 48 h. It counts as functional, organism-based.
Data set [8] relates to Vesicular stomatitis virus. The data set can be described thus: Antiviral activity against Vesicular stomatitis virus infected in human HeLa cells assessed as protection against virus-induced cytopathogenicity after 2 days. Format: functional, organism-based. To be noted: 48 h.
Data set [9] has as its system Respiratory syncytial virus. The data set can be described thus: Antiviral activity against Respiratory syncytial virus infected in human HeLa cells assessed as protection against virus-induced cytopathogenicity after 2 days. It counts as functional, organism-based. To be noted: 48 h.
The subject of another data set is Human respirovirus 3. The data set can be described thus: Antiviral activity against Para influenza-3 virus infected in african green monkey Vero cells assessed as protection against virus-induced cytopathogenicity after 2 days. Format: functional, organism-based. As to conditions: Human respirovirus 3, Vero, 48 h.
Data set [10] in a line: Cytotoxicity against MDCK cells assessed as minimum concentration required to cause microscopically detectable alteration after 2 days. To be noted: dog, read-out: Activity. Format: cell-based, Canis lupus familiaris.
The test system of a further data set is Human alphaherpesvirus 2. The data set can be described thus: Antiviral activity against Herpes simplex virus-2 G infected in human HEL cells assessed as protection against virus-induced cytopathogenicity after 2 days. Format: functional, organism-based. As to conditions: Human alphaherpesvirus 2, strain G, 48 h.
Data set [11] has as its system Human alphaherpesvirus 1. The data set can be described thus: Antiviral activity against acyclovir-resistant TK deficient Herpes simplex virus-1 KOS infected in human HEL cells assessed as protection against virus-induced cytopathogenicity after 2 days. Format: functional, organism-based. As to conditions: Human alphaherpesvirus 1, KOS, 48 h.
Data set [12] relates to Human alphaherpesvirus 1. Put plainly: Antiviral activity against Herpes simplex virus-1 KOS infected in human HEL cells assessed as protection against virus-induced cytopathogenicity after 2 days. Format: functional, organism-based. To be noted: Human alphaherpesvirus 1, KOS, 48 h.
Data set [13] in a line: Cytotoxicity against human HEL cells assessed as minimum concentration required to cause microscopically detectable alteration after 2 days. As to conditions: read-out: Activity. Format: cell-based.
Data set [14] relates to Vesicular stomatitis virus. Put plainly: Antiviral activity against Vesicular stomatitis virus infected in human HEL cells assessed as protection against virus-induced cytopathogenicity after 2 days. As to conditions: 48 h. Format: functional, organism-based.
Data set [15] has as its system Influenza A virus. Put plainly: Antiviral activity against Influenza A virus H3N2 infected in MDCK cells assessed as cell viability at 100 ug/ml after 2 days by MTS assay. It counts as functional, organism-based.
The subject of data set [16] is Influenza B virus. The data set can be described thus: Antiviral activity against influenza B virus infected in MDCK cells assessed as protection against virus-induced cytopathogenicity at 100 ug/ml after 2 days. It counts as functional, organism-based. In short, it runs like this:
(§1)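 Infected MDCK cells were treated. […] N.A. means not active at the highest concentration tested or at a subtoxic concentration.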

Data set [17] has as its system Influenza B virus. The data set can be described thus: Antiviral activity against influenza B virus infected in MDCK cells assessed as cell viability at 100 ug/ml after 2 days by MTS assay. Format: functional, organism-based.
Data set [18] relates to Influenza A virus. Put plainly: Antiviral activity against influenza A virus H1N1 infected in MDCK cells assessed as protection against virus-induced cytopathogenicity at 100 ug/ml after 2 days. Format: functional, organism-based. The gist of the method:
as §1

Data set [19] has as its system Influenza A virus. Put plainly: Antiviral activity against influenza A virus H1N1 infected in MDCK cells assessed as cell viability at 100 ug/ml after 2 days by MTS assay. Format: functional, organism-based.
Data set [20] relates to Influenza A virus. The data set can be described thus: Antiviral activity against Influenza A virus H3N2 infected in MDCK cells assessed as protection against virus-induced cytopathogenicity at 100 ug/ml after 2 days. Format: functional, organism-based. The gist of the method: as §1

In brackets after ≈: the same amount, converted by molar mass.

For the molecule `CC(=O)N[C@H]1[C@H](OOP(=O)(O)OP(=O)(O)OC[C@H]2O[C@@H](n3ccc(=O)[nH]c3=O)[C@H](O)[C@@H]2O)O[C@H](CO)[C@@H](O)[C@@H]1O[C@](C)(OP(=O)(O)O)C(=O)O`, the results for the EC50 (in the data set with Felid alphaherpesvirus 1; in data set [2]) were 53.1 µg/mL (≈ 67.1 µM) and 11.7 µg/mL (≈ 14.8 µM), respectively. For the same molecule, in data set [1], the half-maximal cytotoxic concentration (CC50) (as a rule, the concentration that lowers cell viability or growth by half) was over 100 µg/mL.

As for `Nc1ncnc2c1ncn2C[C@H](O)CO` [(S)-DHPA], the MCC at 48 h in data set [3] and in [5] was over 250 µg/mL in each case. Besides, the EC50 (in data set [4]; in the data set on Sindbis virus; in the data set on Punta Toro virus; in the data set on Coxsackievirus B4 [6]; with Coxsackievirus B4 [7]; in data set [8]) was over 250 µg/mL throughout. The EC50 (in data set [9]; with Human respirovirus 3) was over 250 µg/mL in each case.

As for `NC(=O)c1ncn([C@@H]2O[C@H](CO)[C@@H](O)[C@H]2O)n1` [RIBAVIRIN], the MCC at 48 h in [3] is over 250 µg/mL; in [10] it was over 100 µg/mL; in data set [5], over 250 µg/mL; in data set [13], over 250 µg/mL. For the same molecule, the EC50 (in [4]; in the data set with Human alphaherpesvirus 2; with Human alphaherpesvirus 1 [11]; with Human alphaherpesvirus 1 [12]; in the data set on Sindbis virus; in the data set with Coxsackievirus B4 [6]) was over 250 µg/mL throughout. For the same molecule, the EC50 in [8] and in data set [9] was 22 µg/mL (≈ 90.1 µM) throughout.

Consider `O=c1[nH]c(=O)n([C@H]2C[C@H](O)[C@@H](CO)O2)cc1/C=C/Br` [BRIVUDINE], for which the EC50 – broadly, the concentration at which the effect is half-maximal – in data set [14] was over 250 µg/mL; in the data set on Human alphaherpesvirus 2 it was 50 µg/mL (≈ 150 µM). Further, the MCC at 48 h in data set [13] is over 250 µg/mL.

`Nc1nc2c(ncn2COC(CO)CO)c(=O)[nH]1` [GANCICLOVIR]: the EC50 in data set [14] was over 100 µg/mL; in the data set on Human alphaherpesvirus 2 it was 0.07 µg/mL (≈ 0.274 µM); in the data set with Human alphaherpesvirus 1 [11], 2 µg/mL (≈ 7.84 µM); in the data set on Human alphaherpesvirus 1 [12], 0.05 µg/mL (≈ 0.196 µM); with Felid alphaherpesvirus 1, 0.8 µg/mL (≈ 3.13 µM); in data set [2], over 100 µg/mL. Moreover, the MCC at 48 h in data set [13] is over 100 µg/mL. Moreover, in [1], the CC50 is over 100 µg/mL.

In the case of `N=C(N)NCCC[C@H](N)C(=O)O` [ARGININE], the values for the EC50 (in the data set on Felid alphaherpesvirus 1; in [2]) were 1.6 µg/mL (≈ 9.18 µM) and 2.6 µg/mL (≈ 14.9 µM), respectively. Also, the CC50 in data set [1] was over 100 µg/mL.

Regarding `CN(C)c1ccc(/C=N/n2c(-c3ccccc3)nc3ccccc3c2=O)cc1`, the EC50 in data set [4] is over 20 µg/mL; in [14], over 20 µg/mL; with Influenza A virus [15], “Not Active”; with Influenza B virus [16] it was “Not Active”; in the data set with Human alphaherpesvirus 1 [11] it was over 20 µg/mL; in the data set with Influenza B virus [17], “Not Active”. For the same molecule, the EC50 entry with Influenza A virus [18] is “Not Active”; with Coxsackievirus B4 [7], over 20 µg/mL; in the data set on Influenza A virus [19] it was “Not Active”; in the data set with Felid alphaherpesvirus 1, over 100 µg/mL; in the data set on Influenza A virus [20] it was “Not Active”; with Human respirovirus 3, over 20 µg/mL.

Turning to `Nc1ccn(C[C@@H](CO)OCP(=O)(O)O)c(=O)n1.O.O` [CIDOFOVIR], the EC50 in data set [14] is over 250 µg/mL. Also, in data set [13], the MCC at 48 h was over 250 µg/mL.

With `C/C(=N\n1c(-c2ccccc2)nc2ccccc2c1=O)c1ccc(Cl)cc1`, the MCC at 48 h in data set [3], in [5] and in data set [13] was 100 µg/mL throughout. The EC50 in data set [4] was over 20 µg/mL; in the data set with Influenza A virus [15], “Not Active”; with Influenza B virus [16] it was “Not Active”; with Human alphaherpesvirus 1 [11], over 20 µg/mL; in the data set with Influenza B virus [17], “Not Active”; in the data set with Influenza A virus [18], “Not Active”. Also, the EC50 is over 20 µg/mL in the data set on Coxsackievirus B4 [6]; “Not Active” with Influenza A virus [19]; over 100 µg/mL in the data set with Felid alphaherpesvirus 1; over 20 µg/mL in data set [8]; “Not Active” in the data set on Influenza A virus [20]; over 20 µg/mL in the data set on Human respirovirus 3.

Source of the values: ChEMBL document CHEMBL1287642, “Synthesis, antiviral activity and cytotoxicity evaluation of Schiff bases of some 2-phenyl quinazoline-4(3)H-ones” (Eur J Med Chem, 2010).
